The values that follow come from ChEMBL document CHEMBL4052637, “Discovery and Characterization of R/S-N-3-Cyanophenyl-N'-(6-tert-butoxycarbonylamino-3,4-dihydro-2,2-dimethyl-2H-1-benzopyran-4-yl)urea, a New Histone Deacetylase Class III Inhibitor Exerting Antiproliferative Activity against Cancer Cell Lines” (J Med Chem, 2017).

For test [1], the target named is Histone deacetylase 1 (Homo sapiens) (UniProt Q13547). The test can be described thus: Inhibition of His-tagged recombinant human HDAC1 expressed in baculovirus expression system at 0.1 to 100 uM using Fluor-de-Lys-SIRT1 as substrate after 15 mins by fluorescence assay.
Sequence of Histone deacetylase 1 (Homo sapiens) (Q13547 whole entry): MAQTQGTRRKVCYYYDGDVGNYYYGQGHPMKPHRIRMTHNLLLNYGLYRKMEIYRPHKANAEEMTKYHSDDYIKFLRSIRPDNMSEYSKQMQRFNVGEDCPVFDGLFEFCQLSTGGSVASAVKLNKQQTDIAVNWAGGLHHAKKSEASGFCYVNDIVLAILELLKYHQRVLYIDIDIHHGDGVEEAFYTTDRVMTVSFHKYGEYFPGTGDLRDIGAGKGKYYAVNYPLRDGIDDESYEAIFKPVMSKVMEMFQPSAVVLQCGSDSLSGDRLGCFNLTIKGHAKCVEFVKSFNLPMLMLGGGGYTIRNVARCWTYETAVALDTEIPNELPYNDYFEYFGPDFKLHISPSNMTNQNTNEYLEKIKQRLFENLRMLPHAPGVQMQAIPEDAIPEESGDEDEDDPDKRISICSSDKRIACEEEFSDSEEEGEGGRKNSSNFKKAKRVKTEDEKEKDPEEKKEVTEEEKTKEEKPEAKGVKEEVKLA
Test [2] addresses T1, NAD-dependent protein deacetylase sirtuin-1 (Homo sapiens) (UniProt Q96EB6).
T1 sequence (whole entry): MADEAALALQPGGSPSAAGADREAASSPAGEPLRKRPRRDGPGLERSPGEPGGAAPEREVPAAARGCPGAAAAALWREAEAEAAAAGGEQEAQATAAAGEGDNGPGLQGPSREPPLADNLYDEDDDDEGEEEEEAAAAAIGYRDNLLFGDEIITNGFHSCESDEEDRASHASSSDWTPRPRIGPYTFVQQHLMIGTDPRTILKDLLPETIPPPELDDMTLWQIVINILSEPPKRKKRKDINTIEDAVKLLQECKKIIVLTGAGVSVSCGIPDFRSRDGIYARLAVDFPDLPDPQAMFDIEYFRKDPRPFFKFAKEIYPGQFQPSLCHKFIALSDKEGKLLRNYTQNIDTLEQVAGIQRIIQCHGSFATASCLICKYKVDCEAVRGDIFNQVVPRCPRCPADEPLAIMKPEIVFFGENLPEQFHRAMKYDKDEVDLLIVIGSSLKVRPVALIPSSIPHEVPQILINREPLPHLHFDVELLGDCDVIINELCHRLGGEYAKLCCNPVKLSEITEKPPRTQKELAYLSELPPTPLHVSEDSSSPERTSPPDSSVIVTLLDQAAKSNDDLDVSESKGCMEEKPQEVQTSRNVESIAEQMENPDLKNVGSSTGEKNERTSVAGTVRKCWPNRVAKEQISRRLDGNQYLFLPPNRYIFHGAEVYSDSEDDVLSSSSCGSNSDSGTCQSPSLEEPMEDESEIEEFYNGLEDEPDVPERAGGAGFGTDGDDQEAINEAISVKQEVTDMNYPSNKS
Kind of test: Inhibition of SIRT1 in human U373 cells assessed as increase of histone H4 acetylation at 10 to 25 after 8 to 24 hrs by Western blotting method. In kind it is cell-based. (In general: Immunoblotting shows a protein as a band on a membrane.)

In test [3] the target is T1, NAD-dependent protein deacetylase sirtuin-1 (Homo sapiens). The test can be described thus: Inhibition of SIRT1 in human U373 cells assessed as increase of histone H3K56 acetylation at 10 to 25 after 8 to 24 hrs by Western blotting method. It counts as cell-based. The procedure, abridged:
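Cells treated with the compound, then histone H3K56 acetylation assessed by Western blot on histone extracts; histone H1 or Coomassie staining as loading control.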

The test system of test [4] is Hs 683. The test can be described thus: Inhibition of spheroid forming capacity of human Hs683 cells assessed as decrease in surface area of tumor spheroids at 5 to 10 uM treated for 24 hrs measured after 96 hrs by bright field microscopic method. It counts as functional, cell-based. The procedure, abridged:
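Spheroids formed from 1 × 10^3 cells in 25 μL. Cells were pretreated 24 h with compound then left untreated 96 h, or untreated spheroids were cultured 96 h with compound. Surface measured from bright-field images; volume in voxels from 3D plots after image segmentation. Mean ± SD of three independent experiments.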

The subject of test [5] is SW1573. The test can be described thus: Antiproliferative activity against human SW1573 cells after 72 hrs by MTT assay. In kind it is functional, cell-based. The procedure, abridged:
(§1)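 MTT assay: cells in RPMI 1640 with 10% heat-inactivated FCS at 37 °C and 5% CO2 were seeded 24 h before treatment. They were exposed 72 h to compound at 0.01–100 μM, with DMSO as solvent.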

In test [6] the test system is A2780. Kind of test: Antiproliferative activity against human A2780 cells after 72 hrs by MTT assay. In kind it is functional, cell-based. The procedure, abridged:
as §1
A general note: Tetrazolium assays rely on reduction of a dye to a coloured formazan, in cell work by metabolically active cells.

The test system of test [7] is KB 3-1. Kind of test: Antiproliferative activity against human KB-3-1 cells after 72 hrs by MTT assay. It counts as functional, cell-based. The procedure, abridged: as §1
Test [8] concerns Hs 683. Kind of test: Induction of apoptosis in human Hs683 cells at 10 uM after 72 hrs by TUNEL method relative to control. It counts as functional.
Test [9] addresses T1, NAD-dependent protein deacetylase sirtuin-1 (Homo sapiens). The test can be described thus: Inhibition of SIRT1 in human Hs683 cells assessed as increase of histone H4 acetylation at 10 uM after 8 hrs by Western blotting method relative to control. In kind it is cell-based.
Test [10] addresses T2, NAD-dependent protein deacetylase sirtuin-2 (Homo sapiens) (UniProt Q8IXJ6).
T2 sequence (whole entry): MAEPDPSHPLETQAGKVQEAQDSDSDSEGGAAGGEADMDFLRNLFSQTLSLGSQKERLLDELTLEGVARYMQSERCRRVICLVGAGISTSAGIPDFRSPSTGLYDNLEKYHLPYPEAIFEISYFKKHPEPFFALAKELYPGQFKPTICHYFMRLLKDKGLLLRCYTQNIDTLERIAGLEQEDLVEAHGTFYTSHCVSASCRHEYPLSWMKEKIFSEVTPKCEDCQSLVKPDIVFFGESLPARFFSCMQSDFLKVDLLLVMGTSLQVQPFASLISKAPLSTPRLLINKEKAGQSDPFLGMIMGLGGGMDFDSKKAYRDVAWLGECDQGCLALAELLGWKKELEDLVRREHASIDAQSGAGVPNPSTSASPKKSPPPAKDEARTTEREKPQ
The test can be described thus: Inhibition of SIRT2 in human Hs683 cells assessed as increase of alpha-tubulin acetylation at 1 uM after 8 hrs by Western blotting method relative to control. In kind it is cell-based.

Test [11] deals with T2, NAD-dependent protein deacetylase sirtuin-2 (Homo sapiens). Kind of test: Inhibition of SIRT2 in human Hs683 cells assessed as increase of alpha-tubulin acetylation at 2.5 uM after 8 hrs by Western blotting method relative to control. It counts as cell-based.
Test [12] concerns U-373MG ATCC. Kind of test: Antiproliferative activity against human U373 cells transfected with SIRT1/2 siRNA at IC50 for MTT assay after 72 hrs by time-lapse videomicroscopy. In kind it is functional, cell-based.
Test [13] concerns U-373MG ATCC. The test can be described thus: Cell cycle arrest in human U373 cells assessed as accumulation at G2/M phase at 2 uM after 24 to 48 hrs by propidium iodide staining-based flow cytometry. The settings on record: 7.5 uM, in the assay text read “at 7.5 uM” for “at 2 uM”. It counts as functional. The procedure, abridged:
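Cells were exposed to compound at the IC50 for each line from the 72 h MTT assay, or to a reference HDAC inhibitor at 2 μM. Cell cycle distribution was analyzed after 24 and 48 h. Results are mean ± SD of three independent experiments, with p values against control cells.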
A general note: A flow cytometer gives signals particle by particle.

In test [14] the test system is CCRF-CEM. Kind of test: Growth inhibition of human CCRF-CEM cells after 48 hrs by SRB assay. In kind it is functional.
Test [15] concerns A549. The test can be described thus: Growth inhibition of human A549 cells after 48 hrs by SRB assay. In kind it is functional. The note with it: A549, 48 h.
In test [16] the test system is EKVX. Kind of test: Growth inhibition of human EKVX cells after 48 hrs by SRB assay. It counts as functional.
Test [17] deals with HOP-62. The test can be described thus: Growth inhibition of human HOP62 cells after 48 hrs by SRB assay. In kind it is functional. The note with it: HOP-62, 48 h.
Test [18] relates to HOP-92. The test can be described thus: Growth inhibition of human HOP92 cells after 48 hrs by SRB assay. It counts as functional. The note with it: HOP-92, 48 h.
Test [19] concerns NCI-H322M. Kind of test: Growth inhibition of human NCI-H322M cells after 48 hrs by SRB assay. It counts as functional.
Test [20] concerns UACC-62. Kind of test: Growth inhibition of human UACC62 cells after 48 hrs by SRB assay. It counts as functional. The settings on record: UACC-62, 48 h.
Test [21] deals with MCF7. Kind of test: Growth inhibition of human MCF7 cells after 48 hrs by SRB assay. It counts as functional. The note with it: MCF7, 48 h.
Test [22] concerns MDA-MB-468. The test can be described thus: Growth inhibition of human MDA-MB-468 cells after 48 hrs by SRB assay. In kind it is functional. The note with it: MDA-MB-468, 48 h.

By GI50 is commonly meant the concentration that inhibits growth by half.

Each structure is given as a SMILES string. Calls of active or inactive are those of the source. The rule behind the calls is not given here.

With `CC(C)(C)OC(=O)Nc1ccc2c(c1)C(NC(=O)Nc1cccc(C#N)c1)CC(C)(C)O2` (configuration not stated), the inhibition result in test [1] was “inactive”. The inhibition result in [2], in test [3] and in test [4] was “Active” throughout. Moreover, the outcome in [5], in test [6], in test [7], in test [12] and in test [13] was Active. The Activity in [8] was 25%. For the same compound, the fold change (FC) in [9] is 12; in [10] it was 1.3; in [11] it was 1.2. The GI50 is 3310 nM in test [14]; 2750 nM in test [15]; 562 nM in test [16]; 5010 nM in test [17]; 776 nM in test [18]; 21900 nM in [19]. Besides, the 50% growth inhibitory concentration (GI50) is 1000 nM in test [20], 2140 nM in test [21] and 269 nM in test [22].
